From PubChem BioAssay
Yeast eIF2B: GCN4-lacZ reporter reduction in eIF2B-epsilon mutant yeast, primary screen, S. cerevisiae, eIF2B-epsilon R284H, Beta-Glo luminescence; inhibition, % at 25 µM (by protocol); actives 0.91% (n = 27,000);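 active means mutant luminescence inhibited past about 50% while wild type luminescence and mutant growth stay under set limits, limit read from the data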
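material = yeast eIF2B-epsilon R284H mutant carrying GCN4–beta-galactosidase fusion | schedule = 16 h growth with compound at 30 °C, 90 min Beta-Glo step | measured by = luminescence and A595 | compound dosing = one concentration, 25 µM, 0.25% DMSO | read-out basis = % inhibition of reporter signal and growth versus controls | buffer or medium = YPD medium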
Yeast growth tox: yeast growth toxicity, wild-type and mutant, primary screen, cytotoxicity control for eIF2B function restoration project, wild-type and eIF2Bepsilon R284H mutant, A595. S. cerevisiae wild-type growth, A595 turbidity, 16 h. growth inhibition, % at 25 µM (by protocol). actives 0.3% (n = 30,000);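 active means mutant and wild-type yeast strains alike exhibit over 30% growth inhibition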;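 further: 0% = untreated cell controls and 100% = YPD media blanks without cells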
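Incubation: 16 h growth with compound, 30 °C; Material: S. cerevisiae wild-type or eIF2Bepsilon-R284H mutant strain; Signal: turbidity measured as absorbance at 595 nm; Medium: YPD yeast growth medium; Measure: growth inhibition (%) versus cell controls and blanks; Doses: 25 µM single dose.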
Active calls of the source: *; x = not tested or not shown. Compounds with a hit are over-represented: about 1% of the library has one in this group of screens.

SMILES	Yeast eIF2B	Yeast growth tox
C=CCn1c(N)cc(=O)nc1SCC(=O)Nc1ccccc1	58*	-11
O=C(Nc1ccccc1)C1CC=CCC1C(=O)OCC1CCCO1 (stereo not given)	22	33*
COc1ccc(C(=O)Cn2c3ccccc3n3nc(CCC(=O)O)c(=O)nc23)cc1OC	30	-34
Cc1cccc(Cn2cnc3c(nnn3Cc3ccc(Cl)cc3)c2=O)c1	59*	-16
CCOCCCNC(=O)c1c[nH]c2ccc(C)cc2c1=O	52*	-3
COC(=O)C1=C(N)c2c(F)cccc2C1(C#N)c1ccc(F)cc1 (stereo not given)	14	8
CCCc1ccc(Oc2c(-c3ccc(O)c(C)c3O)n[nH]c2C)cc1	-32	81*
CCOc1ccc(NC(=O)CC2CC(C)(C)OC2=O)cc1 (stereo not given)	6	3
Cc1sc(NC(=O)c2ccco2)c(C(c2cccnc2)N2CCCC2)c1C (stereo not given)	x	3
CCN(CC)C(=O)C(=O)c1cccn1-c1ccccc1C#N	x	3
Cn1c(/C(C#N)=C(\O)CN2CCN(Cc3ccccc3)CC2)nc2ccccc21	64*	-15
Cc1cc(C)c(NC(=O)C2CCN(c3cnccn3)CC2)c(C)c1	8	-2
Nc1ccc2nc(-c3ccccc3)sc2c1	72*	20
CN(C)c1nc(N(C)C)nc(N(C#N)CCOc2ccccc2)n1	50*	x
Cc1c(C(=O)N2CCCCC2)nnn1-c1nonc1N	19	0
CCOC(=O)N1CCN(c2nc(N(c3ccccc3)c3ccccc3)nc(-n3ccnc3)n2)CC1	-24	48*
COc1ccc(-c2nnc3n2N=C(C)CS3)cc1OC	26	-8
Cc1ccc(S(=O)(=O)NCCC(=O)O)cc1	35	16
N/C(Cc1ccc([N+](=O)[O-])cc1)=N\OC(=O)c1ccc([N+](=O)[O-])cc1	16	5
CC(=O)c1ccccc1NC(=O)CSc1nnc2ccccn12	x	12
Cn1c(=O)[nH]c(=O)c2c1nc(SCC(O)CO)n2Cc1ccccc1Cl (stereo not given)	61*	5
Cc1cc(C)nc(N2CCCC(C(=O)Nc3nnc(C(C)C)s3)C2)n1 (stereo not given)	x	-22
CN1CCN(CCC(=O)Nc2ccc3c(c2)OCO3)CC1	56*	7
COc1ccc2sc(N3C(=O)C4CC=C(C)CC4C3=O)nc2c1 (stereo not given)	6	x
Cc1ccc(-n2nc(C)c3c2OC(N)=C(C#N)C3c2ccccc2F)cc1 (stereo not given)	24	-2
SMILES	Yeast eIF2B	Yeast growth tox
CCCC(C)NS(=O)(=O)c1ccc(OC)c(C)c1 (stereo not given)	8	9
CC1CCCC(n2c(=S)[nH]c3ccccc3c2=O)C1C (stereo not given)	x	32
CCc1cc2c(=O)n(-c3ccc(C)cc3)cnc2s1	31	-3
COc1cc(OC)cc(C(=O)N2CCCc3ccccc32)c1	19	2
COc1cc(/C=C/c2cc(OC(C)=O)c3ccccc3n2)c(OC(C)=O)c([N+](=O)[O-])c1	27	-15
COc1ccc(-c2cc3nc(C)cc(N)n3n2)cc1	82*	-14
Brc1cnn(-c2nc(N3CCOCC3)nc(N3CCOCC3)n2)c1	52*	-18
O=C(NCC1CCCO1)c1ccccc1 (stereo not given)	5	12
CC1=CC(=O)C=C(C)C1=NOC(=O)c1cccc([N+](=O)[O-])c1	18	2
CC(=O)NCCn1c(SCc2ccc(C)cc2C)nc2ccccc2c1=O	8	0
COC(=O)c1cc(Br)c(=O)n(-c2cccc(F)c2)c1	-15	-69
Cc1ccnn1CCSCC(=O)O	16	-3
Cn1nc(-c2ccccc2)c(-c2nc(-c3cccc(Cl)c3)no2)c1Cl	7	-28
CC1(C)CC(=O)c2cc(OCC(=O)N3CCOCC3)ccc2O1	27	4
Cc1ccc(-c2cc3nc(-c4ccccc4)cc(N4CCOCC4)n3n2)cc1	x	-30
COc1ccc(S(=O)(=O)N2CCCCC2C(=O)O)cc1 (stereo not given)	12	13
CCS(=O)(=O)N1CCC(C(=O)NCc2ccc(F)cc2Cl)CC1	-35	1
Brc1cnc(N2CCOCC2)nc1N1CCCCC1	30	9
O=C(CSc1nc(-c2ccco2)cc(C(F)(F)F)n1)Nc1ccccc1C(F)(F)F	52*	-4
O=C(C1CCCN(Cc2ccccc2)C1)N1CCCCC1 (stereo not given)	12	10
Cc1ccc(NC2CC(=O)N(Cc3ccccc3)C2=O)cc1 (stereo not given)	x	28
CCOC(=O)c1ccc(Nc2nc(C)cc(=O)[nH]2)cc1	18	15
Cc1ccc(N2C(=O)C3C4C=CC(C4)C3C2=O)cc1C (stereo not given)	7	-6
O=C(COC(=O)CCc1ccc(S(=O)(=O)N2CCOCC2)cc1)Nc1ccc(Cl)cn1	17	10
O=C(NC1CCCC1)c1ccc(S(=O)(=O)N2CCOCC2)cc1	x	19
SMILES	Yeast eIF2B	Yeast growth tox
Cc1c(C)n(CC(O)CN2C(=O)c3ccccc3S2(=O)=O)c2ccccc12 (stereo not given)	x	29
COC(=O)C1=C(C)NC(=O)NC1c1cccc(OC)c1OCc1ccccc1 (stereo not given)	27	2
CCOC(=O)N1CCN(C(=O)CN(Cc2ccc(Cl)cc2)S(=O)(=O)c2ccc(C)cc2)CC1	22	9
Cc1cc2n(n1)SC(Nc1ccccc1)N2 (stereo not given)	55*	x
CC(C(=O)N1CCc2ccccc21)n1cccc1 (stereo not given)	15	-14
CCC(=O)Nc1ccc(NC(=O)c2cc3ccccc3o2)cc1	19	18
CNC(=O)Cn1nc(-c2ccc(C)c(S(=O)(=O)N(C)C)c2)c2ccccc2c1=O	62*	1
CC(C)CCn1nnnc1C(C(C)C)N1CCC(C(N)=O)CC1 (stereo not given)	x	10
COc1cccc(/C=C/C(=O)c2c(O)cc(C)oc2=O)c1O	25	34*
COc1ccccc1-c1nnc2sc(COc3ccc(Cl)cc3)nn12	63*	2
O=C(O)C1CC=CCC1C(=O)NCCc1cccc(Cl)c1 (stereo not given)	18	6
COc1cccc(NC(=O)CN(c2ccc(C)cc2)S(=O)(=O)c2c(C)nn(C)c2C)c1	53*	1
COc1ccc(-c2csc(NC(=O)C3CCCCN3S(=O)(=O)c3ccccc3)n2)cc1 (stereo not given)	-91	-23
Cc1nc(N)c(C#N)c(-c2ccccc2)c1C	21	17
COc1ccc(N(CC(=O)NC2CCCCCC2)S(=O)(=O)c2c(C)nn(C)c2C)cc1	14	-30
CN(Cc1ccccc1)C(=O)CN(c1ccc(F)cc1)S(=O)(=O)c1ccc2c(c1)OCCO2	-29	17
CN1C(=O)NC(c2ccccc2)C2=C1CN(c1cccc(C(F)(F)F)c1)C2=O (stereo not given)	52*	1
COCC(=O)NC(c1ccccc1)c1ccccc1	62*	9
Cc1onc(-c2c(Cl)cccc2Cl)c1C(=O)NCCc1ccc(S(N)(=O)=O)cc1	5	-2
COCC(=O)Nc1cc(OC)c(Cl)cc1OC	55*	-5
CC1CCN(C(=O)CCc2ccc(S(=O)(=O)NC(C)C)cc2)CC1	26	15
